The subject of one experiment is PC-12. In words: Selectivity ratio of Ki for sigma 2 receptor in rat PC12 cells to Ki for sigma 1 receptor in rat brain homogenates. Format: cell-based. A digest of the protocol: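 Competition binding, done by the NIMH Psychoactive Drug Screening Program. σ1 Ki came from displacement of [³H](+)-pentazocine in rat brain homogenate, and σ2 Ki from displacement of [³H]DTG in a PC12 cell preparation. Ki values were mean with SEM from triplicate assays. The ratio is σ2 Ki divided by σ1 Ki.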

Experiment [1] is described as follows: Displacement of [3H]MK801 from PCP binding site of NMDA receptor at 10 uM after 1.5 hrs by liquid scintillation counting. For orientation: Displacement assays read how much labelled ligand stays bound in the presence of the test substance.
The target of experiment [2] is 5-hydroxytryptamine receptor 2B (Homo sapiens, UniProt P41595). Description: Displacement of [3H]LSD from 5-HT2B after 1.5 hrs by liquid scintillation counting.
Sequence of 5-hydroxytryptamine receptor 2B (P41595 whole entry): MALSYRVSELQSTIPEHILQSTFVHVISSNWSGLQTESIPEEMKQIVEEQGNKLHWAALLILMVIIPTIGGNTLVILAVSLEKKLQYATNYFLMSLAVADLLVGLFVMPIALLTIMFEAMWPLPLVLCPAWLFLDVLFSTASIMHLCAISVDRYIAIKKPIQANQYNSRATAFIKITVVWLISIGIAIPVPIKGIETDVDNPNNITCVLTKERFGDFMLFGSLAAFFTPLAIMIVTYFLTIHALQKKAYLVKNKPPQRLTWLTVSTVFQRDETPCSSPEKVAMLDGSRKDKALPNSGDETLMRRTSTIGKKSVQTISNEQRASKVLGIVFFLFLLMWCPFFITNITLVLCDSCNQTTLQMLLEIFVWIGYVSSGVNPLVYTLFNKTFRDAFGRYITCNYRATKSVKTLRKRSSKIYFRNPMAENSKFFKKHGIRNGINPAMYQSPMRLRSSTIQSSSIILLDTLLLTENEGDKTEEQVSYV
Experiment [3] deals with T1, D(2) dopamine receptor (Homo sapiens, UniProt P14416). In words: Displacement of [3H]N-methylspiperone from D2 after 1.5 hrs by liquid scintillation counting.
T1 sequence (P14416 whole entry): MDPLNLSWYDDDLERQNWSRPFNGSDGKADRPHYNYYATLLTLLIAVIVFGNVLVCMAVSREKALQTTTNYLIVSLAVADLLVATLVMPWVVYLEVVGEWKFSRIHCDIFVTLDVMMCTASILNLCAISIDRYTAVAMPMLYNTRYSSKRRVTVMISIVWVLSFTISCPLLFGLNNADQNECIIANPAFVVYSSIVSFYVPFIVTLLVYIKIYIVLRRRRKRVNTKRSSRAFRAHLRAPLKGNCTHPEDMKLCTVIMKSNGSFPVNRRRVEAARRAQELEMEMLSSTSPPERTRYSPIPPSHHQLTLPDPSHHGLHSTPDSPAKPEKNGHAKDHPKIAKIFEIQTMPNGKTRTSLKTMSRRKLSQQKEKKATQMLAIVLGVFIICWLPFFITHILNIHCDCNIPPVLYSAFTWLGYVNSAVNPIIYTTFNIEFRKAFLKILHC
The nature of experiment [4]: Displacement of [3H]DTG from sigma 2 receptor in rat PC12 cells after 2 hrs by liquid scintillation counting. Format: cell-based. To be noted: pc-12. An outline of the steps: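 σ2 affinity by competition with [³H]DTG in a PC12 cell preparation, following a modified Kovacs and Larson protocol. Ki determinations were run by the NIMH PDSP. Values are mean ± SEM of triplicate assays.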

Experiment [5] has as its target T1, D(2) dopamine receptor. In words: Displacement of [3H]N-methylspiperone from D2 at 10 uM after 1.5 hrs by liquid scintillation counting.
Experiment [6] has as its target Sigma non-opioid intracellular receptor 1 (Rattus norvegicus, UniProt Q9R0C9). Description: Displacement of [3H](+)-pentazocine from sigma 1 receptor in rat brain homogenate after 2.5 hrs by liquid scintillation counting. Format: tissue-based. A digest of the protocol:
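σ1 affinity by competition with [³H](+)-pentazocine in rat brain homogenate, following a modification of the Kovacs and Larson protocol. Ki determinations were run by the NIMH Psychoactive Drug Screening Program. Values are mean ± SEM from triplicate assays.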

Sequence of Sigma non-opioid intracellular receptor 1 (Q9R0C9 whole entry): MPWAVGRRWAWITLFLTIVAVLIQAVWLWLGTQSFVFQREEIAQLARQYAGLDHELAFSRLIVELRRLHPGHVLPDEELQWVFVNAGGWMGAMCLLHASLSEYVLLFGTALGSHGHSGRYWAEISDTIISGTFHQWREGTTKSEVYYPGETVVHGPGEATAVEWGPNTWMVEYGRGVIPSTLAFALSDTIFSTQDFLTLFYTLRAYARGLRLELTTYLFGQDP

As a reminder, the inhibition is the drop in the measured response relative to a control, in per cent. A lower inhibition goes with a response near the control. Usually Ki stands for the equilibrium dissociation constant of an inhibitor or competing ligand from its target. The low end stands for tighter binding, the high end for weaker binding. Regarding `COc1ccc(CCCN2CCN(Cc3cc4ccccc4o3)CC2)cc1`, in the experiment with PC-12, the Ratio Ki is 45. Besides, the inhibition (in experiment [1]; at D(2) dopamine receptor [5]) was < 50% in each case. Further, the inhibition constant (Ki) is 155 nM in experiment [2], > 10000 nM on D(2) dopamine receptor [3], 138 nM in experiment [4] and 3.1 nM in experiment [6].
As to `COc1ccccc1CCCCN1CCN(Cc2cc3ccccc3o2)CC1`, the Ratio Ki in the experiment with PC-12 is 8. The inhibition in experiment [1] was < 50%. For the same compound, the Ki was found to be 332 nM in experiment [2], 432 nM on D(2) dopamine receptor [3], 130 nM in experiment [4] and 16 nM in experiment [6].
Turning to `COc1cccc(CCCN2CCN(Cc3cc4ccccc4o3)CC2)c1`, the Ratio Ki with PC-12 was determined as 7. Further, the inhibition in experiment [1] is < 50%. The inhibition constant (Ki) is 243 nM in experiment [2], 556 nM at D(2) dopamine receptor [3], 40 nM in experiment [4] and 5.7 nM in experiment [6].
As for `COc1ccccc1CCN1CCN(Cc2cc3ccccc3o2)CC1`, in the experiment with PC-12, the Ratio Ki came to 5. The inhibition in experiment [1] was < 50%. The Ki in experiment [2] amounted to 120 nM; at D(2) dopamine receptor [3], 1650 nM; in experiment [4], 81 nM; in experiment [6], 17 nM.
As for `c1ccc(CCN2CCN(Cc3cc4ccccc4o3)CC2)cc1`, the Ratio Ki in the experiment on PC-12 came to 18. For the same compound, the inhibition (in experiment [1]; on D(2) dopamine receptor [5]) was < 50% throughout. In addition, the inhibition constant Ki was determined as 310 nM in experiment [2], 131 nM in experiment [4] and 7.3 nM in experiment [6].
Turning to `COc1ccc(CCN2CCN(Cc3cc4ccccc4o3)CC2)cc1`, the Ratio Ki with PC-12 was found to be 11. In addition, the inhibition (in experiment [1]; on D(2) dopamine receptor [5]) was < 50% throughout. Further, the results for the Ki in experiment [2], in experiment [4] and in experiment [6] were 463 nM, 101 nM and 9.4 nM, respectively.
Consider `COc1cccc(CCN2CCN(Cc3cc4ccccc4o3)CC2)c1`, for which, in the experiment on PC-12, the Ratio Ki is 1. For the same compound, the inhibition (in experiment [1]; on D(2) dopamine receptor [5]) was < 50% each time. Moreover, the inhibitory constant (Ki) in experiment [2] came to 290 nM; in experiment [4] it was 14 nM; in experiment [6] it was 13 nM.
As for `COc1ccc(CCCCN2CCN(Cc3cc4ccccc4o3)CC2)cc1`, the Ratio Ki in the experiment with PC-12 stood at 7. In addition, in experiment [1], the inhibition is < 50%. For the same compound, the Ki in experiment [2] was found to be 352 nM; at D(2) dopamine receptor [3], 5790 nM; in experiment [4], 87 nM; in experiment [6] it was 13 nM.
In the case of `c1ccc(CCCN2CCN(Cc3cc4ccccc4o3)CC2)cc1`, the Ratio Ki in the experiment with PC-12 came out at 3. The inhibition in experiment [1] is < 50%. The Ki in experiment [2] amounted to 147 nM; at D(2) dopamine receptor [3], 1020 nM; in experiment [4] it was 18 nM; in experiment [6], 5.7 nM.
With `COc1ccccc1CCCN1CCN(Cc2cc3ccccc3o2)CC1`, the Ratio Ki in the experiment on PC-12 turned out to be 6. Moreover, the inhibition in experiment [1] is < 50%. In addition, the Ki was found to be 628 nM in experiment [2], 5870 nM on D(2) dopamine receptor [3], 53 nM in experiment [4] and 8.3 nM in experiment [6].
Take `c1ccc(CCCCN2CCN(Cc3cc4ccccc4o3)CC2)cc1`: in the experiment with PC-12, the Ratio Ki turned out to be 4. Moreover, the inhibition in experiment [1] is < 50%. Moreover, the Ki in experiment [2] turned out to be 275 nM; at D(2) dopamine receptor [3] it was 89 nM; in experiment [4], 18 nM; in experiment [6], 4.2 nM.
For `COc1cccc(CCCCN2CCN(Cc3cc4ccccc4o3)CC2)c1`, in the experiment on PC-12, the Ratio Ki was found to be 28. Also, the inhibition in experiment [1] was < 50%. Moreover, the inhibition constant (Ki) came out at 343 nM in experiment [2], 484 nM on D(2) dopamine receptor [3], 211 nM in experiment [4] and 7.6 nM in experiment [6].
